Test results reported in ChEMBL document CHEMBL4765454, “Betulinic acid derived amides are highly cytotoxic, apoptotic and selective” (Eur J Med Chem, 2020).
Activity calls are given as the source filed them. The calls are words filed in the database; no cut-off is given here.

What was measured:
[1] = tested on: MCF7; assay: Cytotoxicity against human MCF7 cells assessed as reduction in cell viability incubated for 72 hrs by SRB assay; type: functional, cell-based; conditions: Homo sapiens, MCF7, 72 h; read-out: EC50
[2] = tested on: A-375; assay: Cell cycle arrest in human A375 cells assessed as accumulation at G2/M phase measured after 48 hrs by propidium iodide staining based flow cytometry (reference value: 10.83%); type: functional
[3] = tested on: FaDu; assay: Cytotoxicity against human FaDu cells assessed as reduction in cell viability incubated for 72 hrs by SRB assay; type: functional, cell-based; conditions: Homo sapiens, FaDu, 72 h; read-out: EC50
[4] = tested on: A-375; assay: Induction of apoptosis in human A375 cells assessed as cell shrinkage at 3 uM measured after 48 hrs by microscopic analysis; type: functional, cell-based
How it was run: (§1)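 A375 cells treated at 3.0, 4.8 or 6.2 µM and inspected by light microscopy after 24 h or 48 h. Cell number and morphology were scored for apoptotic features: shrinkage, strangulation and blebbing.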

[5] = tested on: A-375; assay: Induction of apoptosis in human A375 cells assessed as late apoptotic cells at 3 uM measured after 24 hrs by Annexin V-FITC/propidium iodide staining based flow cytometry (reference value: 7.352%); type: functional
[6] = tested on: HT-29; assay: Cytotoxicity against human HT-29 cells assessed as reduction in cell viability incubated for 72 hrs by SRB assay; type: functional, cell-based; conditions: Homo sapiens, HT-29, 72 h; read-out: EC50
[7] = tested on: A2780; assay: Cytotoxicity against human A2780 cells assessed as reduction in cell viability incubated for 72 hrs by SRB assay; type: functional, cell-based; conditions: Homo sapiens, A2780, 72 h; read-out: EC50
[8] = tested on: A-375; assay: Cell cycle arrest in human A375 cells assessed as accumulation at G1 phase measured after 48 hrs by propidium iodide staining based flow cytometry (reference value: 57.3%); type: functional
[9] = tested on: A-375; assay: Induction of apoptosis in human A375 cells assessed as early apoptotic cells at 3 uM measured after 48 hrs by Annexin V-FITC/propidium iodide staining based flow cytometry (reference value: 1.622%); type: functional
[10] = tested on: A-375; assay: Cell cycle arrest in human A375 cells assessed as accumulation at G1 phase measured after 24 hrs by propidium iodide staining based flow cytometry (reference value: 44.59%); type: functional
[11] = tested on: NIH3T3; assay: Cytotoxicity against mouse NIH3T3 cells assessed as reduction in cell viability incubated for 72 hrs by SRB assay; type: cell-based; conditions: Mus musculus, NIH3T3, 72 h; read-out: EC50
[12] = tested on: A-375; assay: Cell cycle arrest in human A375 cells assessed as accumulation at subG1 phase measured after 48 hrs by propidium iodide staining based flow cytometry (reference value: 0.57%); type: functional
[13] = tested on: A-375; assay: Induction of apoptosis in human A375 cells assessed as early apoptotic cells at 3 uM measured after 24 hrs by Annexin V-FITC/propidium iodide staining based flow cytometry (reference value: 2.194%); type: functional
[14] = tested on: A-375; assay: Cell cycle arrest in human A375 cells assessed as accumulation at S phase measured after 48 hrs by propidium iodide staining based flow cytometry (reference value: 31.3%); type: functional
[15] = Selectivity ratio of EC50 for mouse NIH3T3 cells to EC50 for human FaDu cells
[16] = tested on: A-375; assay: Induction of apoptosis in human A375 cells assessed as blebbing at 3 uM measured after 48 hrs by microscopic analysis; type: functional, cell-based; how it was run: as §1
[17] = tested on: A-375; assay: Induction of apoptosis in human A375 cells assessed as necrotic cells at 3 uM measured after 24 hrs by Annexin V-FITC/propidium iodide staining based flow cytometry (reference value: 0.331%); type: functional
[18] = tested on: A-375; assay: Induction of apoptosis in human A375 cells assessed as viable cells at 3 uM measured after 24 hrs by Annexin V-FITC/propidium iodide staining based flow cytometry (reference value: 90.123%); type: functional; conditions: read-out: Activity
[19] = tested on: A-375; assay: Cytotoxicity against human A-375 cells assessed as reduction in cell viability incubated for 72 hrs by SRB assay; type: functional, cell-based; conditions: Homo sapiens, A-375, 72 h; read-out: EC50
[20] = tested on: A-375; assay: Induction of apoptosis in human A375 cells assessed as late apoptotic cells at 3 uM measured after 48 hrs by Annexin V-FITC/propidium iodide staining based flow cytometry (reference value: 5.108%); type: functional
[21] = Selectivity ratio of EC50 for mouse NIH3T3 cells to EC50 for human A2780 cells; type: toxicity; conditions: NIH3T3 cells versus A2780 cells, read-out: Ratio EC50
[22] = tested on: A-375; assay: Induction of apoptosis in human A375 cells assessed as viable cells at 3 uM measured after 48 hrs by Annexin V-FITC/propidium iodide staining based flow cytometry (reference value: 92.723%); type: functional; conditions: read-out: Activity
[23] = tested on: A-375; assay: Induction of apoptosis in human A375 cells assessed as necrotic cells at 3 uM measured after 48 hrs by Annexin V-FITC/propidium iodide staining based flow cytometry (reference value: 0.547%); type: functional
[24] = tested on: A-375; assay: Cell cycle arrest in human A375 cells assessed as accumulation at S phase measured after 24 hrs by propidium iodide staining based flow cytometry (reference value: 47.46%); type: functional
[25] = tested on: A-375; assay: Induction of apoptosis in human A375 cells assessed as strangulation at 3 uM measured after 48 hrs by microscopic analysis; type: functional, cell-based; how it was run: as §1
[26] = Selectivity ratio of EC50 for mouse NIH3T3 cells to EC50 for human HT-29 cells; type: toxicity; conditions: NIH3T3 cells versus HT-29 cells, read-out: Ratio EC50
[27] = tested on: A-375; assay: Cell cycle arrest in human A375 cells assessed as accumulation at G2/M phase measured after 24 hrs by propidium iodide staining based flow cytometry (reference value: 7.48%); type: functional
[28] = tested on: A-375; assay: Cell cycle arrest in human A375 cells assessed as accumulation at subG1 phase measured after 24 hrs by propidium iodide staining based flow cytometry (reference value: 0.46%); type: functional
[29] = Selectivity ratio of EC50 for mouse NIH3T3 cells to EC50 for human MCF7 cells; type: toxicity; conditions: NIH3T3 cells versus MCF7 cells, read-out: Ratio EC50
[30] = tested on: A-375; assay: Induction of apoptosis in human A375 cells at 3 uM measured after 24 hrs by microscopic analysis; type: functional, cell-based; how it was run: as §1
[31] = tested on: A-375; assay: Induction of apoptosis in human A375 cells assessed as strangulation at 6.2 uM measured after 48 hrs by microscopic analysis; type: functional, cell-based; how it was run: as §1
[32] = tested on: A-375; assay: Induction of apoptosis in human A375 cells assessed as viable cells at 6.2 uM measured after 24 hrs by Annexin V-FITC/propidium iodide staining based flow cytometry (reference value: 90.123%); type: functional; conditions: read-out: Activity
[33] = tested on: A-375; assay: Induction of apoptosis in human A375 cells assessed as late apoptotic cells at 6.2 uM measured after 24 hrs by Annexin V-FITC/propidium iodide staining based flow cytometry (reference value: 7.352%); type: functional
[34] = tested on: A-375; assay: Induction of apoptosis in human A375 cells assessed as late apoptotic cells at 6.2 uM measured after 48 hrs by Annexin V-FITC/propidium iodide staining based flow cytometry (reference value: 5.108%); type: functional
[35] = tested on: A-375; assay: Induction of apoptosis in human A375 cells assessed as cell shrinkage at 6.2 uM measured after 48 hrs by microscopic analysis; type: functional, cell-based; how it was run: as §1
[36] = tested on: A-375; assay: Induction of apoptosis in human A375 cells assessed as early apoptotic cells at 6.2 uM measured after 24 hrs by Annexin V-FITC/propidium iodide staining based flow cytometry (reference value: 2.194%); type: functional
[37] = tested on: A-375; assay: Induction of apoptosis in human A375 cells at 6.2 uM measured after 24 hrs by microscopic analysis; type: functional, cell-based; how it was run: as §1
[38] = tested on: A-375; assay: Induction of apoptosis in human A375 cells assessed as viable cells at 6.2 uM measured after 48 hrs by Annexin V-FITC/propidium iodide staining based flow cytometry (reference value: 92.723%); type: functional; conditions: read-out: Activity
[39] = tested on: A-375; assay: Induction of apoptosis in human A375 cells assessed as necrotic cells at 6.2 uM measured after 24 hrs by Annexin V-FITC/propidium iodide staining based flow cytometry (reference value: 0.331%); type: functional
[40] = tested on: A-375; assay: Induction of apoptosis in human A375 cells assessed as early apoptotic cells at 6.2 uM measured after 48 hrs by Annexin V-FITC/propidium iodide staining based flow cytometry (reference value: 1.622%); type: functional
[41] = tested on: A-375; assay: Induction of apoptosis in human A375 cells assessed as necrotic cells at 6.2 uM measured after 48 hrs by Annexin V-FITC/propidium iodide staining based flow cytometry (reference value: 0.547%); type: functional
[42] = tested on: A-375; assay: Induction of apoptosis in human A375 cells assessed as blebbing at 6.2 uM measured after 48 hrs by microscopic analysis; type: functional, cell-based; how it was run: as §1

Structure (SMILES) | EC50 [1] [µM] | Activity [2] [%] | EC50 [3] [µM] | EC50 [6] [µM] | EC50 [7] [µM] | Activity [8] [%] | Activity [10] [%] | EC50 [11] [µM] | Activity [12] [%] | Activity [14] [%] | Ratio EC50 [15] | EC50 [19] [µM] | selectivity ratio [21] | Activity [24] [%] | selectivity ratio [26] | Activity [27] [%] | Activity [28] [%] | selectivity ratio [29] | further results
C=C(C)[C@@H]1CC[C@]2(C(=O)Nc3cncc4ccccc34)CC[C@]3(C)[C@H](CC[C@@H]4[C@@]5(C)CC[C@H](OC(C)=O)C(C)(C)[C@@H]5CC[C@]43C)[C@@H]12 | 4.65 | 0 | 2.26 | > 30 | 2.16 | 41.85 | 61.06 | > 135 | 23.32 | 34.84 | 59.7 | 1.48 | 62.5 | 36.56 | 4.5 | 0 | 2.38 | 29 | Activity [4]: Active; Activity [5]: 9.649%; Activity [9]: 44.309%; Activity [13]: 8.551%; Activity [16]: Active; Activity [17]: 0.351%; viability at 3 µM [18]: 83.5%; Activity [20]: 21.382%; viability at 3 µM [22]: 33.2%; Activity [23]: 1.115%; Activity [25]: Active; Activity [30]: Active
C=C(C)[C@@H]1CC[C@]2(C(=O)NCc3ccccc3)CC[C@]3(C)[C@H](CC[C@@H]4[C@@]5(C)C[C@H](OC(C)=O)[C@H](OC(C)=O)C(C)(C)[C@@H]5CC[C@]43C)[C@@H]12 | 11.3 | 0 | 5.4 | 20.7 | 4.42 | 52.38 | 63.76 | > 70 | 25.69 | 21.92 | 13 | 3.14 | 15.8 | 30.27 | 3.4 | 0 | 5.98 | 6.2 | Activity [31]: Active; viability at 6.2 µM [32]: 81.9%; Activity [33]: 7.93%; Activity [34]: 20.078%; Activity [35]: Active; Activity [36]: 9.546%; Activity [37]: Active; viability at 6.2 µM [38]: 34.3%; Activity [39]: 0.667%; Activity [40]: 44.187%; Activity [41]: 1.449%; Activity [42]: Active
